Data taken from ChEMBL document CHEMBL1146066, “4-quinolone derivatives: high-affinity ligands at the benzodiazepine site of brain GABA A receptors. synthesis, pharmacology, and pharmacophore modeling” (J Med Chem, 2006).

Tests used:
[1] = target: GABA-A receptor; anion channel; assay: Displacement of [3H]flumazenil from GABA-A receptor in rat cortical membranes; format: cell membranes, Membrane
Summary of the method: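 Rat cortex was homogenized in Tris-HCl, washed by centrifugation, incubated 30 min at 37 °C, and stored frozen. Assays used ca. 50 µg protein per 0.55 mL in Tris-citrate 50 mM pH 7.1 with 1 nM [3H]flumazenil for 40 min on ice, then filtered. Nonspecific binding came from 1 µM clonazepam.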

[2] = target: T1, GABA A receptor alpha-3/beta-2/gamma-2 (Homo sapiens, UniProt P18507+P34903+P47870); assay: Displacement of [3H]Flumazenil from human GABA-Aalpha3 receptor plus beta-2-gamma-2 expressed in HEK293 cells; format: cell-based
T1 sequence (P47870 whole entry): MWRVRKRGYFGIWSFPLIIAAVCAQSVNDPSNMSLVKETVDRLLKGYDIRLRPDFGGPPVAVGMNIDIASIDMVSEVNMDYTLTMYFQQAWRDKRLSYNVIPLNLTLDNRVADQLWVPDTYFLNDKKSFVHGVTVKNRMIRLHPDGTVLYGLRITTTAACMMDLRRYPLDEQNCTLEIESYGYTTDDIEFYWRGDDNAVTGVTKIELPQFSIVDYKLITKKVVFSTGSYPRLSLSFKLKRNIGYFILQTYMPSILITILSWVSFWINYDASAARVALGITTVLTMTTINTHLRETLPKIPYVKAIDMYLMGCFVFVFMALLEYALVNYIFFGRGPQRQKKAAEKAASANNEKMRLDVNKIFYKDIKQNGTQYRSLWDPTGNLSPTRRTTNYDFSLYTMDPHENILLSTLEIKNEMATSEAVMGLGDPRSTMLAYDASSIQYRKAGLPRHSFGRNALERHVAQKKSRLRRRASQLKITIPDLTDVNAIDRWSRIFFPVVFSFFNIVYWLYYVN
T1 sequence (P18507 whole entry): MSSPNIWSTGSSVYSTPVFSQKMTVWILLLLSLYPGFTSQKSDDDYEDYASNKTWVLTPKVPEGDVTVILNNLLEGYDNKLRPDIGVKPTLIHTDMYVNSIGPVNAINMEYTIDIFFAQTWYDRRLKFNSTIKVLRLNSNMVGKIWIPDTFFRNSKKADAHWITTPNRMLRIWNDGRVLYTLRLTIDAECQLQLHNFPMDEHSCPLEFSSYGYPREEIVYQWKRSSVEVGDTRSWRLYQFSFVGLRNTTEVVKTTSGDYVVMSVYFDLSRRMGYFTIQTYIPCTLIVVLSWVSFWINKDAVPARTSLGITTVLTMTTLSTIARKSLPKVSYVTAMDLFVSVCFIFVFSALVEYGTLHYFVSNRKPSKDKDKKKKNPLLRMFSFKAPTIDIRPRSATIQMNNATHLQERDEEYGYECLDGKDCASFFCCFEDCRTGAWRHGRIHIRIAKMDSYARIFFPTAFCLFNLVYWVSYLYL
T1 sequence (P34903 whole entry): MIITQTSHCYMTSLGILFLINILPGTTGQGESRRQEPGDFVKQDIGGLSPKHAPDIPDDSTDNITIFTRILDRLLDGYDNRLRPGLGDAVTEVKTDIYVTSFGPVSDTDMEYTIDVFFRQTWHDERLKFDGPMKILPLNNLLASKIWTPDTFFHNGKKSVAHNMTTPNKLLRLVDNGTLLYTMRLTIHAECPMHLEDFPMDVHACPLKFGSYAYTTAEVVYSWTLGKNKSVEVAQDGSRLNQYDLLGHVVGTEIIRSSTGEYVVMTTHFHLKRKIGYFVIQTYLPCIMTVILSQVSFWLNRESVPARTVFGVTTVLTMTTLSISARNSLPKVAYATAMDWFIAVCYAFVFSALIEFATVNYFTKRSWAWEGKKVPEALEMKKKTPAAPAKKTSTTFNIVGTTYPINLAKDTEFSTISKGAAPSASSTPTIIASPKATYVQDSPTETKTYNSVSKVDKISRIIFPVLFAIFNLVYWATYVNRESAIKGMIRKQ
Summary of the method: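 Membranes of HEK 293 cells carrying human α1β2γ2S or α3β2γ2S GABAA receptors, ca. 25 µg protein per 0.55 mL assay in Tris-citrate 50 mM pH 7.1. Incubated with 1 nM [3H]flumazenil (87 Ci/mmol) and test substance at 0-4 °C for 40 min, then filtered on GF/C and washed. Nonspecific binding taken with 1 µM clonazepam.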

[3] = target: GABA A receptor alpha-1/beta-2/gamma-2 (Homo sapiens); assay: Displacement of [3H]Flumazenil from human GABA-Aalpha1 receptor plus beta-2-gamma-2 expressed in HEK293 cells
[4] = Selectivity for human GABA-Aalpha1 receptor plus beta-2-gamma-2 over GABA-Aalpha3 receptor plus beta2gamma2

| Structure (SMILES) | Ki [1] | other results |
| --- | --- | --- |
| CCOC(=O)c1cnc2ccccc2c1O | 78 nM | – |
| CCCOC(=O)c1cnc2cc(C)nn2c1O | 870 nM | – |
| CCc1ccc2ncc(C(=O)OCC(C)CC)c(O)c2c1 (stereo unspecified) | 28 nM | – |
| CCc1ccc2ncc(C(=O)O)c(O)c2c1 | 208 nM | – |
| CCCOC(=O)c1cnc2ccc(CC)cc2c1O | 1.8 nM | – |
| CCOC(=O)c1cnc2ccc(C(F)(F)F)cc2c1O | 122 nM | – |
| CCCc1ccc2ncc(C(=O)OCC)c(O)c2c1 | 17 nM | – |
| CCc1ccc2ncc(C(=O)OC3CCCC3)c(O)c2c1 | 19 nM | – |
| CCCNC(=O)c1cnc2ccc(Cc3ccccc3)cc2c1O | 0.048 nM | – |
| CCOC(=O)c1cnc2ccc(CC)cc2c1O | 20 nM | – |
| CCOC(=O)c1cnc2ccc(C(C)C)cc2c1O | 15 nM | – |
| CCOC(=O)c1c(C)nc2ccc(Br)cc2c1O | 4200 nM | – |
| CCOC(=O)c1c[nH]c2ccc(Cc3ccccc3)cc2c1=O | – | Ratio Ki [4]: 27 |
| CCCCOC(=O)c1cnc2ccccc2c1O | 54 nM | – |
| CCOC(=O)c1cnc2ccc(Br)cc2c1O | 16 nM | Ki [2]: 26 nM; Ratio Ki [4]: 2; Ki [3]: 14 nM |
| CCOC(=O)c1cnc2cc(C)nn2c1O | > 10000 nM | – |
| CCc1ccc2ncc(C(=O)OC(CC)CC)c(O)c2c1 | 2600 nM | – |
| CCCOC(=O)c1cnc2ccc(Cc3ccccc3)cc2c1O | 0.17 nM | – |

The next lines start with results.

| Ki [1] | Structure (SMILES) | other results |
| --- | --- | --- |
| 0.26 nM | CCCNC(=O)c1cnc2ccc(CC)cc2c1O | – |
| 13 nM | CCCCOC(=O)c1cnc2ccc(CC)cc2c1O | – |
| 35 nM | CCCCCOC(=O)c1cnc2ccc(CC)cc2c1O | – |
| > 10000 nM | CCOC(=O)c1cnc2ccnn2c1O | – |
| 1.4 nM | CCOC(=O)c1cnc2ccc(Cc3ccccc3)cc2c1O | Ki [2]: 7.2 nM; Ki [3]: 0.27 nM |
| 214 nM | CCc1ccc2ncc(C(=O)OC(C)C)c(O)c2c1 | – |
| 0.54 nM | CCCCNC(=O)c1cnc2ccc(CC)cc2c1O | – |
| 295 nM | CCc1ccc2ncc(C(=O)OC(C)CC(C)C)c(O)c2c1 (stereo unspecified) | – |
| 92 nM | CCc1ccc2ncc(C(=O)OCC(CC)CC)c(O)c2c1 | – |
| 28 nM | CCc1ccc2ncc(C(=O)OCCC(C)C)c(O)c2c1 | Ki [2]: 89 nM; Ratio Ki [4]: 22; Ki [3]: 4.1 nM |
